Each block holds one compound with its values, some of them ahead of it.
What was measured:
[1] = Inhibition of RNA polymerase 2 in human HeLaScribe nuclear extracts after 1 hr; conditions: read-out: IC50
How it was run: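 HeLaScribe nuclear extract transcription with CMV(+) template DNA, 3 mM MgCl2, 400 μM CTP/GTP/UTP, 25 μM [33P]ATP. Inhibitor preincubated 5 min at 30 °C, then 1 h at 30 °C. Products run on 6% urea–polyacrylamide gel; full-length transcript quantified; IC50 is 50% product decrease.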

[2] = test system: DU-145; assay: Cytostatic activity against human DU145 cells after 5 days by SRB assay; format: functional; conditions: DU-145, 120 h
How it was run: (§1)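 Cells seeded per line density, overnight at 37 °C; day-zero plate TCA-fixed. 5-fold serial dilutions added, 5-day incubation; TCA fixation, 0.057% SRB in 1% acetic acid 30 min, dye dissolved in 10 mM Tris pH 10.5, A500. Growth relative to day-zero and untreated; GIC50 from sigmoidal dose–response fit; mean of two independent experiments.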

[3] = Cytotoxicity against human HeLaS3 cells after 3 days by XTT assay; format: functional, cell-based; conditions: HeLa S3, 72 h
How it was run: (§2)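 Suspension-grown cell lines, 3-day compound incubation; viability read by XTT metabolic assay; IC50 averaged from four independent experiments.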

[4] = test system: CCRF-CEM; assay: Cytotoxicity against human CCRF-CEM cells after 3 days by XTT assay; format: functional, cell-based; conditions: 72 h; how it was run: as §2
[5] = biological target: Adenosine kinase (Homo sapiens, UniProt P55263); assay: Inhibition of human ADK using [3H]-adenosine by scintillation counting
Chain of Adenosine kinase (P55263 whole entry): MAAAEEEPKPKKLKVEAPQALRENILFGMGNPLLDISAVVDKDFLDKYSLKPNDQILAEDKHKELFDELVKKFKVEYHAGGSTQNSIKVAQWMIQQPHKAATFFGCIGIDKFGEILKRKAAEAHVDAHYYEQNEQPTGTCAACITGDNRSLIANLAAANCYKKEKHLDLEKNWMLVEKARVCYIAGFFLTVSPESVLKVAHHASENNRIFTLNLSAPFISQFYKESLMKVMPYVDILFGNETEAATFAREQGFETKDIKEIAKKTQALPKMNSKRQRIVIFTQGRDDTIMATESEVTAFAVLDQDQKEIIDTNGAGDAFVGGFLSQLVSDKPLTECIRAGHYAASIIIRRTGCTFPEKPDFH

[6] = test system: NCI-H23; assay: Cytostatic activity against human NCI-H23 cells after 5 days by SRB assay; format: functional; conditions: NCI-H23, 120 h; how it was run: as §1
[7] = test system: HCT-116; assay: Cytostatic activity against human HCT116 cells after 5 days by SRB assay; format: functional; conditions: HCT-116, 120 h; how it was run: as §1
[8] = test system: HL-60; assay: Cytotoxicity against human HL60 cells after 3 days by XTT assay; format: functional, cell-based; conditions: HL-60, 72 h; how it was run: as §2
[9] = Cytostatic activity against human Hs578 cells after 5 days by SRB assay; format: functional; conditions: Hs578, 120 h; how it was run: as §1
[10] = test system: BT-549; assay: Cytostatic activity against human BT549 cells after 5 days by SRB assay; format: functional; conditions: BT-549, 120 h; how it was run: as §1
[11] = test system: PC-3; assay: Cytostatic activity against human PC3 cells after 5 days by SRB assay; format: functional; conditions: PC-3, 120 h; how it was run: as §1
[12] = test system: A549; assay: Cytostatic activity against human A549 cells after 5 days by SRB assay; format: functional; conditions: A549, 120 h; how it was run: as §1
[13] = test system: MT4; assay: Cytostatic activity against human MT4 cells after 5 days by SRB assay; format: functional; conditions: MT4, 120 h
[14] = test system: HCT-15; assay: Cytostatic activity against human HCT15 cells after 5 days by SRB assay; format: functional; conditions: HCT-15, 120 h; how it was run: as §1
[15] = test system: LNCaP; assay: Cytotoxicity against human LNCAP cells after 3 days by MTT assay; format: functional, cell-based; conditions: 72 h
[16] = test system: BT-549; assay: Cytotoxicity against human BT549 cells after 3 days by MTT assay; format: functional, cell-based; conditions: BT-549, 72 h
[17] = Cytotoxicity against mouse P388D1 cells after 3 days by MTT assay; format: functional, cell-based; conditions: P388D1, 72 h
[18] = Cytotoxicity against human U87MG cells after 3 days by MTT assay; format: functional, cell-based, U-87MG ATCC; conditions: U-87 MG, 72 h
[19] = test system: EL4; assay: Cytotoxicity against mouse EL4 cells after 3 days by MTT assay; format: functional, cell-based; conditions: EL4, 72 h
[20] = test system: L1210; assay: Cytotoxicity against mouse L1210 cells after 3 days by MTT assay; format: functional, cell-based; conditions: L1210, 72 h
[21] = test system: MCF7; assay: Cytotoxicity against human MCF7 cells after 3 days by MTT assay; format: functional, cell-based; conditions: MCF7, 72 h
[22] = test system: BJ; assay: Cytotoxicity against human BJ cells after 3 days by MTT assay; format: cell-based; conditions: 72 h
[23] = test system: HPAC; assay: Cytotoxicity against human HPAC cells after 3 days by MTT assay; format: functional, cell-based; conditions: 72 h
[24] = test system: BV-173; assay: Cytotoxicity against human BV173 cells after 3 days by MTT assay; format: functional, cell-based; conditions: BV-173, 72 h
[25] = Cytotoxicity against human CEM-DNR-bulk cells after 3 days by MTT assay; format: functional, cell-based; conditions: 72 h
[26] = test system: SK-OV-3; assay: Cytotoxicity against human SKOV3 cells after 3 days by MTT assay; format: functional, cell-based; conditions: SK-OV-3, 72 h
[27] = test system: SK-N-AS; assay: Cytotoxicity against human SK-N-AS cells after 3 days by MTT assay; format: functional, cell-based; conditions: 72 h
[28] = Cytotoxicity against human NCI-H146 cells after 3 days by MTT assay; format: functional, cell-based; conditions: NCI-H146, 72 h
[29] = test system: HeLa; assay: Cytotoxicity against human HeLa cells after 3 days by MTT assay; format: functional, cell-based; conditions: 72 h
[30] = test system: SK-MEL-2; assay: Cytotoxicity against human SK-MEL-2 cells after 3 days by MTT assay; format: functional, cell-based; conditions: SK-MEL-2, 72 h
[31] = test system: CT26; assay: Cytotoxicity against mouse CT26 cells after 3 days by MTT assay; format: functional, cell-based; conditions: CT26, 72 h
[32] = test system: C6; assay: Cytotoxicity against rat C6 cells after 3 days by MTT assay; format: functional, cell-based; conditions: C6, 72 h
[33] = Cytotoxicity against human MES-SA cells after 3 days by MTT assay; format: functional, cell-based; conditions: 72 h
[34] = test system: K562; assay: Cytotoxicity against human paclitaxel resistant K562 cells after 3 days by MTT assay; format: functional, cell-based; conditions: K562, 72 h
[35] = test system: K562; assay: Cytotoxicity against human K562 cells after 3 days by MTT assay; format: functional, cell-based; conditions: K562, 72 h
[36] = test system: HT-29; assay: Cytotoxicity against human HT-29 cells after 3 days by MTT assay; format: functional, cell-based; conditions: HT-29, 72 h
[37] = test system: MDA-MB-231; assay: Cytotoxicity against human MDA-MB-231 cells after 3 days by MTT assay; format: functional, cell-based; conditions: MDA-MB-231, 72 h

GI50 [11]: 2 nM
IC50 [5]: > 10000 nM
GI50 [6]: 2 nM
GI50 [7]: 3 nM
SMILES: Nc1ncnc2c1c(-c1c[nH]cn1)cn2[C@@H]1O[C@H](CO)[C@@H](O)[C@H]1O
IC50 [3]: 70 nM
IC50 [4]: 70 nM
GI50 [13]: 28 nM
IC50 [8]: 130 nM
GI50 [9]: 2 nM

GI50 [2]: 1870 nM
IC50 [5]: > 10000 nM
GI50 [6]: 390 nM
GI50 [7]: 1290 nM
SMILES: CSc1ccc(-c2cn([C@@H]3O[C@H](CO)[C@@H](O)[C@H]3O)c3ncnc(N)c23)cc1
IC50 [3]: > 10000 nM
IC50 [4]: > 10000 nM
GI50 [13]: 4400 nM
IC50 [8]: > 10000 nM
GI50 [9]: 1970 nM

GI50 [2]: 152 nM
GI50 [11]: 1110 nM
GI50 [14]: 544 nM
IC50 [5]: > 2000 nM
GI50 [6]: 856 nM
GI50 [12]: 701 nM
GI50 [7]: 633 nM
SMILES: COc1ccc(-c2cn([C@@H]3O[C@H](CO)[C@@H](O)[C@H]3O)c3ncnc(N)c23)cc1
IC50 [3]: > 10000 nM
IC50 [4]: > 10000 nM
GI50 [13]: 4300 nM
IC50 [8]: > 10000 nM
GI50 [9]: 811 nM

GI50 [2]: 19 nM
GI50 [11]: 4 nM
GI50 [14]: 3 nM
IC50 [5]: > 2000 nM
GI50 [6]: 294 nM
GI50 [12]: 35 nM
GI50 [7]: 48 nM
SMILES: Nc1ncnc2c1c(-c1ccco1)cn2[C@@H]1O[C@H](CO)[C@@H](O)[C@H]1O
IC50 [3]: 50 nM
IC50 [4]: 100 nM
GI50 [13]: 86 nM
IC50 [8]: 11600 nM
GI50 [9]: 17 nM

The next lines start with the compound.

SMILES: Nc1ncnc2c1ccn2[C@@H]1O[C@H](COP(=O)(O)OP(=O)(O)OP(=O)(O)O)[C@@H](O)[C@H]1O [TUBERCIDIN TRIPHOSPHATE]
IC50 [1]: 93000 nM

SMILES: Nc1ncnc2c1c(-c1cccc3ccccc13)cn2[C@@H]1O[C@H](CO)[C@@H](O)[C@H]1O
GI50 [2]: > 10000 nM
IC50 [3]: > 10000 nM
IC50 [4]: > 10000 nM
IC50 [5]: > 10000 nM
GI50 [6]: > 10000 nM
GI50 [7]: > 10000 nM
IC50 [8]: > 10000 nM
GI50 [9]: > 10000 nM

SMILES: COc1cccc2c1C(=O)c1c(O)c3c(c(O)c1C2=O)C[C@@](O)(C(=O)CO)C[C@@H]3O[C@H]1C[C@H](N)[C@H](O)[C@H](C)O1 [DOXORUBICIN]
GI50 [10]: 10 nM
GI50 [11]: 21 nM
GI50 [6]: 5 nM
GI50 [12]: 16 nM
GI50 [7]: 11 nM
GI50 [9]: 6 nM

SMILES: Nc1ncnc2c1c(-c1ccoc1)cn2[C@@H]1O[C@H](COP(=O)(O)OP(=O)(O)OP(=O)(O)O)[C@@H](O)[C@H]1O
IC50 [1]: > 400000 nM

SMILES: Nc1ncnc2c1c(-c1cccs1)cn2[C@@H]1O[C@H](COP(=O)(O)OP(=O)(O)OP(=O)(O)O)[C@@H](O)[C@H]1O
IC50 [1]: 54000 nM

SMILES: Nc1ccn([C@@H]2O[C@H](CO)[C@@H](O)C2(F)F)c(=O)n1 [GEMCITABINE]
IC50 [15]: 512 nM
IC50 [16]: 8 nM
IC50 [17]: 19 nM
IC50 [18]: 1490 nM
IC50 [19]: 7 nM
IC50 [20]: 7 nM
IC50 [21]: 149 nM
IC50 [22]: 9880 nM
IC50 [23]: 73 nM
IC50 [24]: 1 nM
IC50 [25]: 22 nM
IC50 [26]: > 10000 nM
IC50 [27]: 1100 nM
IC50 [28]: 2780 nM
IC50 [29]: 4120 nM
IC50 [30]: 7110 nM
IC50 [31]: 6 nM
IC50 [32]: 504 nM
IC50 [33]: 5 nM
IC50 [34]: 6 nM
IC50 [35]: 718 nM
IC50 [36]: 1530 nM
IC50 [37]: 245 nM

SMILES: Nc1ncnc2c1c(-c1ccco1)cn2[C@@H]1O[C@H](COP(=O)(O)OP(=O)(O)OP(=O)(O)O)[C@@H](O)[C@H]1O
IC50 [1]: 148000 nM
